PMC8441110 (Computational and Structural Biotechnology Journal, 2021)
Where no end group is shown, it is not given here.

Assays:
[1] = system: Staphylococcus aureus (S. aureus) (NCTC 10788); test: MIC/MBC determination; type: cell-based; conditions: 37 °C, 20 h; for MBC: 10 µl from MIC wells on MHA, no colony growth; for MIC: MHB, 5 × 10^5 CFU/ml, read at 550 nm
In short: (§1)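 Bacteria grown overnight at 37 °C in MHB and diluted to 5 × 10^5 CFU/ml. Peptide stocks in PBS, two-fold from 51200 µM to 100 µM, added 1 µl per 99 µl suspension. Norfloxacin (20 mg/l) was the positive control. After 20 h at 37 °C, OD 550 nm read; MIC = no apparent growth. For MBC, 10 µl from MIC and higher wells spotted on MHA, 37 °C 20 h; lowest without colonies.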

[2] = system: Escherichia coli (E. coli) (ATCC 8739); test: MIC/MBC determination; type: cell-based; conditions: 37 °C, 20 h; for MBC: 10 µl from MIC wells on MHA, no colony growth; for MIC: MHB, 5 × 10^5 CFU/ml, read at 550 nm
In short: as §1

[3] = system: MRSA (NCTC 12493); test: MIC/MBC determination; type: cell-based, Methicillin-resistant Staphylococcus aureus; conditions: 37 °C, 20 h; for MBC: 10 µl from MIC wells on MHA, no colony growth; for MIC: MHB, 5 × 10^5 CFU/ml, read at 550 nm
In short: as §1

[4] = system: Klebsiella pneumoniae (K. pneumoniae) (ATCC 43816); test: MIC/MBC determination; type: cell-based; conditions: 37 °C, 20 h; for MBC: 10 µl from MIC wells on MHA, no colony growth; for MIC: MHB, 5 × 10^5 CFU/ml, read at 550 nm
In short: as §1

[5] = system: Enterococcus faecium (E. faecium) (NTCC-12697); test: MIC/MBC determination; type: cell-based; conditions: 37 °C, 20 h; for MBC: 10 µl from MIC wells on MHA, no colony growth; for MIC: MHB, 5 × 10^5 CFU/ml, read at 550 nm
In short: as §1

[6] = system: Pseudomonas aeruginosa (P. aeruginosa) (ATCC 9027); test: MIC/MBC determination; type: cell-based; conditions: 37 °C, 20 h; for MBC: 10 µl from MIC wells on MHA, no colony growth; for MIC: MHB, 5 × 10^5 CFU/ml, read at 550 nm
In short: as §1

[7] = system: MRSA (BO38 V1S1 A); test: MIC/MBC determination; type: cell-based, Methicillin-resistant Staphylococcus aureus; conditions: 37 °C, 20 h; for MBC: 10 µl from MIC wells on MHA, no colony growth; for MIC: MHB, 5 × 10^5 CFU/ml, read at 550 nm
In short: as §1

[8] = system: MRSA (BO42 V2E1 A); test: MIC/MBC determination; type: cell-based, Methicillin-resistant Staphylococcus aureus; conditions: 37 °C, 20 h; for MBC: 10 µl from MIC wells on MHA, no colony growth; for MIC: MHB, 5 × 10^5 CFU/ml, read at 550 nm
In short: as §1

[9] = system: MRSA (ATCC BAA 1707); test: MIC/MBC determination; type: cell-based, Methicillin-resistant Staphylococcus aureus; conditions: 37 °C, 20 h; for MBC: 10 µl from MIC wells on MHA, no colony growth; for MIC: MHB, 5 × 10^5 CFU/ml, read at 550 nm
In short: as §1

[10] = system: S. aureus (NCTC 10788); test: Condition sensitivity assay; type: cell-based, Staphylococcus aureus
[11] = system: MRSA (NCTC 12493); test: Condition sensitivity assay; type: cell-based, Methicillin-resistant Staphylococcus aureus
[12] = system: human keratinocyte cell line HaCaT; test: Lactate dehydrogenase; type: cell-based; conditions: HaCaT cells, 100 μM peptide, 24 h, compared to the positive control
In short: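 Peptide added at 100 µM to 1 µM for 24 h. Lysis buffer gave maximum LDH; after 45 min, supernatant reacted 30 min dark at room temperature, then stopped. Absorbance read at 490 and 680 nm. Release expressed as percent of 1% Triton X-100, PBS negative; nine replicates from three experiments, mean ± SEM.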

Substance | MBC [1] | MIC [1] | MBC [2] | MIC [2] | MBC [3] | MIC [3] | MBC [4] | MIC [4] | MBC [5] | MIC [5] | MBC [6] | MIC [6] | MBC [7] | MIC [7] | MBC [8] | MIC [8] | MBC [9] | MIC [9] | MIC ([10]; MHB with 6 μM NH4Cl) | MIC ([10]; MHB with 1 mM MgCl2) | further results
GVIFNALK-NH2 [GV8] | > 512 µM | > 512 µM | > 512 µM | > 512 µM | > 512 µM | > 512 µM | > 512 µM | > 512 µM | > 512 µM | > 512 µM | > 512 µM | > 512 µM | > 512 µM | > 512 µM | > 512 µM | > 512 µM | > 512 µM | > 512 µM | – | – | –
GVIFNALKGVAK-NH2 [GV12] | > 512 µM | > 512 µM | > 512 µM | > 512 µM | > 512 µM | > 512 µM | > 512 µM | > 512 µM | > 512 µM | > 512 µM | > 512 µM | > 512 µM | > 512 µM | > 512 µM | > 512 µM | > 512 µM | > 512 µM | > 512 µM | – | – | –
TVAAQLLKKAR-NH2 [GV11] | > 512 µM | > 512 µM | > 512 µM | > 512 µM | > 512 µM | > 512 µM | > 512 µM | > 512 µM | > 512 µM | > 512 µM | > 512 µM | > 512 µM | > 512 µM | > 512 µM | > 512 µM | > 512 µM | > 512 µM | > 512 µM | – | – | –
GVIFNALKGVAKTVAAQLLKKAR-NH2 [GV23] | 16 µM | 2 µM | 8 µM | 4 µM | 2 µM | 2 µM | 64 µM | 32 µM | 16 µM | 16 µM | 16 µM | 16 µM | 8 µM | 2 µM | 8 µM | 8 µM | 8 µM | 8 µM | 2 µM | 2 µM | MIC ([10]; MHB with 2.5 mM CaCl2): 2 µM; MIC ([10]; MHB with 4 mM FeCl3): 2 µM; MIC ([10]; MHB with 4.5 mM KCl): 2 µM; MIC ([10]; MHB with 8 mM ZnCl2): 2 µM; MIC ([10]; MHB with 150 mM NaCl): 2 µM; MIC ([10]; MHB with 10% horse serum): 2 µM; MIC ([10]; PBS (no added salt)): 2 µM; MIC ([11]; MHB with 6 μM NH4Cl): 4 µM; MIC ([11]; MHB with 1 mM MgCl2): 4 µM; MIC ([11]; MHB with 2.5 mM CaCl2): 2 µM; MIC ([11]; MHB with 4 mM FeCl3): 2 µM; MIC ([11]; MHB with 4.5 mM KCl): 2 µM; MIC ([11]; MHB with 8 mM ZnCl2): 2 µM; MIC ([11]; MHB with 150 mM NaCl): 2 µM; MIC ([11]; MHB with 10% horse serum): 2 µM; MIC ([11]; PBS (no added salt)): 2 µM
GVIFNALKGVAKTVAAQLLKK-NH2 [GV21] | 4 µM | 2 µM | 8 µM | 4 µM | 4 µM | 4 µM | 16 µM | 16 µM | 8 µM | 4 µM | 16 µM | 16 µM | 8 µM | 8 µM | 16 µM | 8 µM | 8 µM | 4 µM | 2 µM | 2 µM | LDH release rate (maximum) [12]: 22.36%; MIC ([10]; MHB with 2.5 mM CaCl2): 2 µM; MIC ([10]; MHB with 4 mM FeCl3): 2 µM; MIC ([10]; MHB with 4.5 mM KCl): 2 µM; MIC ([10]; MHB with 8 mM ZnCl2): 2 µM; MIC ([10]; MHB with 150 mM NaCl): 2 µM; MIC ([10]; MHB with 10% horse serum): 2 µM; MIC ([10]; PBS (no added salt)): 2 µM; MIC ([11]; MHB with 6 μM NH4Cl): 4 µM; MIC ([11]; MHB with 1 mM MgCl2): 4 µM; MIC ([11]; MHB with 2.5 mM CaCl2): 4 µM; MIC ([11]; MHB with 4 mM FeCl3): 4 µM; MIC ([11]; MHB with 4.5 mM KCl): 4 µM; MIC ([11]; MHB with 8 mM ZnCl2): 4 µM; MIC ([11]; MHB with 150 mM NaCl): 4 µM; MIC ([11]; MHB with 10% horse serum): 4 µM; MIC ([11]; PBS (no added salt)): 4 µM
GVIFNALKGVAKTVAAQLLK-NH2 [GV20] | 8 µM | 4 µM | 32 µM | 8 µM | 8 µM | 8 µM | 64 µM | 32 µM | 64 µM | 16 µM | 64 µM | 32 µM | 32 µM | 16 µM | 64 µM | 32 µM | 32 µM | 16 µM | 4 µM | 4 µM | MIC ([10]; MHB with 2.5 mM CaCl2): 4 µM; MIC ([10]; MHB with 4 mM FeCl3): 4 µM; MIC ([10]; MHB with 4.5 mM KCl): 8 µM; MIC ([10]; MHB with 8 mM ZnCl2): 4 µM; MIC ([10]; MHB with 150 mM NaCl): 4 µM; MIC ([10]; MHB with 10% horse serum): 8 µM; MIC ([10]; PBS (no added salt)): 4 µM; MIC ([11]; MHB with 6 μM NH4Cl): 8 µM; MIC ([11]; MHB with 1 mM MgCl2): 8 µM; MIC ([11]; MHB with 2.5 mM CaCl2): 16 µM; MIC ([11]; MHB with 4 mM FeCl3): 8 µM; MIC ([11]; MHB with 4.5 mM KCl): 16 µM; MIC ([11]; MHB with 8 mM ZnCl2): 8 µM; MIC ([11]; MHB with 150 mM NaCl): 8 µM; MIC ([11]; MHB with 10% horse serum): 16 µM; MIC ([11]; PBS (no added salt)): 8 µM
